Measurements: ChEMBL document CHEMBL5303300, “EUbOPEN Chemogenomics Library - Multiplex” (2023)
Several values for one entry are separate records, joined by “and”; a condition that tells them apart may be missing. Identical values can stand only once.

Columns and labels:
[1] = tested on: Fibroblast; experiment: Multiplex assay against human fibroblast; assay type: toxicity, cell-based; details: number of replicates 2
How it was run: (§1)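 Cells stained live at seeding with Hoechst33342, BioTracker Green Microtubule Cytoskeleton Dye, MitoTracker Red and Annexin V Alexa Fluor 680 were imaged on a CQ1 microscope at 37°C and 5% CO2 after compound addition. Their classification by CellPathfinder machine-learning gating ran from Hoechst high-intensity objects versus normal cells, to healthy, pyknosed or fragmented nuclei among normal cells, to mitotic or apoptotic among pyknosed cells. Tubulin, mitochondrial-mass and membrane-permeability phenotypes are per cents of healthy-nucleus cells.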

[2] = tested on: HEK-293T; experiment: Multiplex assay against HEK293T; assay type: toxicity, cell-based; details: human, number of replicates 2; how it was run: as §1
[3] = 24 h, 10 µM, compound concentration 10 uM
[4] = 48 h, 1 µM, compound concentration 1 uM
[5] = 48 h, 10 µM, compound concentration 10 uM
[6] = 12 h, 1 µM, compound concentration 1 uM
[7] = 12 h, 10 µM, compound concentration 10 uM
[8] = 24 h, 1 µM, compound concentration 1 uM

## CN(C)C/C=C/C(=O)Nc1cc2c(Nc3ccc(F)c(Cl)c3)ncnc2cc1OC[C@@H]1CCCO1
[1]; [3]
  Population Normal (%): 97% and 93%
  Population Pyknosed Nuclei (%): 54% and 56%
  Population Tubulin-Different-Phenotype (%): 80% and 77%
  Total Cell Count: 147 and 216
[1]; [4]
  Population Apoptotic (%): 72% and 80%
  Population Fragmented Nuclei (%): 15% and 23%
  Population Healthy Nuclei (%): 68% and 64%
  Population Hoechst High Intensity Objects (%): 0% and 1%
  Population Membrane Permeable-Phenotype (%): 5% and 3%
  Population Mitochondria Different-Phenotype (%): 11% and 5%
  Population Mitotic Cells (%): 28% and 20%
  Population Normal (%): 100% and 98%
  Population Pyknosed Nuclei (%): 15% and 11%
  Population Tubulin-Different-Phenotype (%): 55% and 42%
  Total Cell Count: 157 and 217
[1]; [5]
  Population Apoptotic (%): 89% and 84%
  Population Fragmented Nuclei (%): 27% and 18%
  Population Healthy Nuclei (%): 24% and 32%
  Population Hoechst High Intensity Objects (%): 5% and 14%
  Population Membrane Permeable-Phenotype (%): 36% and 40%
  Population Mitochondria Different-Phenotype (%): 50% and 42%
  Population Mitotic Cells (%): 10% and 15%
  Population Normal (%): 94% and 85%
  Population Pyknosed Nuclei (%): 47% and 48%
  Population Tubulin-Different-Phenotype (%): 76%
  Total Cell Count: 128 and 187
[2]; [6]
  Population Apoptotic (%): 39% and 48%
  Population Fragmented Nuclei (%): 3% and 2%
  Population Healthy Nuclei (%): 83% and 85%
  Population Hoechst High Intensity Objects (%): 7% and 8%
  Population Membrane Permeable-Phenotype (%): 4% and 5%
  Population Mitochondria Different-Phenotype (%): 32% and 29%
  Population Mitotic Cells (%): 60% and 51%
  Population Normal (%): 92% and 91%
  Population Pyknosed Nuclei (%): 13% and 12%
  Population Tubulin-Different-Phenotype (%): 94% and 91%
  Total Cell Count: 593 and 650
[2]; [7]
  Population Apoptotic (%): 72% and 76%
  Population Fragmented Nuclei (%): 2% and 4%
  Population Healthy Nuclei (%): 75% and 78%
  Population Hoechst High Intensity Objects (%): 20% and 28%
  Population Membrane Permeable-Phenotype (%): 2% and 4%
  Population Mitochondria Different-Phenotype (%): 73% and 75%
  Population Mitotic Cells (%): 27% and 23%
  Population Normal (%): 79% and 71%
  Population Pyknosed Nuclei (%): 21% and 17%
  Population Tubulin-Different-Phenotype (%): 60% and 66%
  Total Cell Count: 256 and 344
[2]; [8]
  Population Apoptotic (%): 57% and 51%
  Population Fragmented Nuclei (%): 6% and 5%
  Population Healthy Nuclei (%): 87% and 86%
  Population Hoechst High Intensity Objects (%): 8%
  Population Membrane Permeable-Phenotype (%): 4%
  Population Mitochondria Different-Phenotype (%): 21% and 18%
  Population Mitotic Cells (%): 42% and 48%
  Population Normal (%): 91%
  Population Pyknosed Nuclei (%): 6% and 8%
  Population Tubulin-Different-Phenotype (%): 81% and 83%
  Total Cell Count: 811 and 859
[2]; [3]
  Population Apoptotic (%): 89% and 76%
  Population Fragmented Nuclei (%): 3% and 1%
  Population Healthy Nuclei (%): 62% and 73%
  Population Hoechst High Intensity Objects (%): 25% and 29%
  Population Membrane Permeable-Phenotype (%): 7% and 0%
  Population Mitochondria Different-Phenotype (%): 74% and 79%
  Population Mitotic Cells (%): 10% and 23%
  Population Normal (%): 74% and 70%
  Population Pyknosed Nuclei (%): 33% and 24%
  Population Tubulin-Different-Phenotype (%): 60% and 57%
  Total Cell Count: 303 and 369
[2]; [4]
  Population Apoptotic (%): 32% and 29%
  Population Fragmented Nuclei (%): 11% and 10%
  Population Healthy Nuclei (%): 83% and 85%
  Population Hoechst High Intensity Objects (%): 9% and 10%
  Population Membrane Permeable-Phenotype (%): 7% and 5%
  Population Mitochondria Different-Phenotype (%): 5% and 4%
  Population Mitotic Cells (%): 67% and 70%
  Population Normal (%): 90% and 89%
  Population Pyknosed Nuclei (%): 4%
  Population Tubulin-Different-Phenotype (%): 60% and 62%
  Total Cell Count: 1468 and 1438
[2]; [5]
  Population Apoptotic (%): 87% and 89%
  Population Fragmented Nuclei (%): 9% and 8%
  Population Healthy Nuclei (%): 43% and 53%
  Population Hoechst High Intensity Objects (%): 31% and 32%
  Population Membrane Permeable-Phenotype (%): 4% and 1%
  Population Mitochondria Different-Phenotype (%): 81% and 83%
  Population Mitotic Cells (%): 12% and 10%
  Population Normal (%): 68% and 67%
  Population Pyknosed Nuclei (%): 47% and 38%
  Population Tubulin-Different-Phenotype (%): 52% and 58%
  Total Cell Count: 355 and 410
